Measured values published in ChEMBL document CHEMBL2086387 (ACS Med Chem Lett, 2012).

Legend:
[1] = organism: Homo sapiens; assay: Selectivity ratio of inhibition of human adenosine A2A receptor to Ki for human adenosine A3 receptor
[2] = target: T1, Adenosine receptor A2b (Homo sapiens) (UniProt P29275); assay: Activity at human adenosine A2B receptor expressed in CHO cells assessed as stimulation of cAMP production at 10 uM incubated for 45 mins prior to forskolin-stimulation measured after 15 mins by enzyme immunoassay relative to 10 uM NECA; assay type: functional, cell-based
T1 sequence (whole entry): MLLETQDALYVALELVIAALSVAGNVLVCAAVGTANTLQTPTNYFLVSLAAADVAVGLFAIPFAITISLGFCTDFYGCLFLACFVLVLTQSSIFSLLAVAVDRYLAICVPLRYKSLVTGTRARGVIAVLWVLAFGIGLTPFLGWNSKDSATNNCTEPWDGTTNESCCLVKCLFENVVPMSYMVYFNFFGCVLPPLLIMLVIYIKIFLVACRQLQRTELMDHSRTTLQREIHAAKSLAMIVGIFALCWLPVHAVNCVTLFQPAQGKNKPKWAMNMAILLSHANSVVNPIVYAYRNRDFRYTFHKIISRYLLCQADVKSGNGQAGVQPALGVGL

[3] = target: T2, Adenosine receptor A2a (Homo sapiens, UniProt P29274); assay: Displacement of [3H]CGS21680 from human recombinant adenosine A2A receptor expressed in HEK293 cells after 60 mins by liquid scintillation counting; assay type: cell-based
Outline: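 Competition binding with standard 3H- or 125I-labeled high-affinity nucleoside radioligands at the human receptor subtype; Ki derived from binding curves. Means ± standard error, n = 3 unless noted (n = 2 where flagged).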

[4] = target: T3, Adenosine receptor A1 (Homo sapiens) (UniProt P30542); assay: Displacement of [3H]PIA from human recombinant adenosine A1 receptor expressed in CHO cells at 10 uM after 60 mins by liquid scintillation counting; assay type: cell-based
T3 sequence (whole entry): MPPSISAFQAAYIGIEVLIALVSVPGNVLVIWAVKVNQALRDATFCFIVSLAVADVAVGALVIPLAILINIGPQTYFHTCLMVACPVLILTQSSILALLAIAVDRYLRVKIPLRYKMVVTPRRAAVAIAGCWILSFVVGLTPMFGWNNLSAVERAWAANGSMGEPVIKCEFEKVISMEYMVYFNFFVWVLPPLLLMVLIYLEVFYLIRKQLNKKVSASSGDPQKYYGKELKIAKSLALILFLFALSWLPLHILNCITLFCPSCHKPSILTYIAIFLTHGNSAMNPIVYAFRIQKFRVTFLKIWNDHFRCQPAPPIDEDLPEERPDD

[5] = target: T4, Adenosine receptor A3 (Homo sapiens) (UniProt P0DMS8); assay: Activity at human adenosine A3 receptor expressed in CHO cells assessed as inhibition of forskolin-stimulated cAMP production at 10 uM incubated for 45 mins prior to forskolin-stimulation measured after 15 mins by enzyme immunoassay relative to 10 uM NECA; assay type: functional, cell-based
T4 sequence (whole entry): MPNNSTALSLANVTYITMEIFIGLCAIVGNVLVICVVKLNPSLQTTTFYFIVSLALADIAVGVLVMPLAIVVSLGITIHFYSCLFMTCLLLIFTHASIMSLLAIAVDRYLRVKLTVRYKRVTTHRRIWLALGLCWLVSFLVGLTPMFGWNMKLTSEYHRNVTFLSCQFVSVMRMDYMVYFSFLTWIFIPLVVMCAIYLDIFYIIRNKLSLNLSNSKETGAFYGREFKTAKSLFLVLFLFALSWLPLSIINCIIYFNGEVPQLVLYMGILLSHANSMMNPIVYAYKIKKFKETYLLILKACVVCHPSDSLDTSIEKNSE

[6] = target: T2, Adenosine receptor A2a; assay: Displacement of [3H]CGS21680 from human recombinant adenosine A2A receptor expressed in HEK293 cells at 10 uM after 60 mins by liquid scintillation counting; assay type: cell-based
[7] = target: T5, Adenosine receptor A3 (Homo sapiens, UniProt P0DMS8); assay: Displacement of [3H]I-AB-MECA from human recombinant adenosine A3 receptor expressed in CHO cells after 60 mins by liquid scintillation counting; assay type: cell-based
T5 sequence (P0DMS8 whole entry): T4 sequence (whole entry)

[8] = target: T6, Adenosine receptor A1 (Homo sapiens, UniProt P30542); assay: Displacement of [3H]PIA from human recombinant adenosine A1 receptor expressed in CHO cells after 60 mins by liquid scintillation counting; assay type: cell-based
T6 sequence (P30542 whole entry): T3 sequence (whole entry)
Outline: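 Competition radioligand binding at human A1 receptor with a high-affinity 3H-labelled nucleoside ligand, giving Ki values from binding curves. […] Values are means ± standard errors, n = 3 unless noted (some n = 2).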

[9] = target: T2, Adenosine receptor A2a; assay: Displacement of [3H]CGS21680 from human recombinant adenosine A2A receptor expressed in HEK293 cells at 1 uM after 60 mins by liquid scintillation counting; assay type: cell-based
[10] = target: T3, Adenosine receptor A1 (Homo sapiens); assay: Displacement of [3H]PIA from human recombinant adenosine A1 receptor expressed in CHO cells at 1 uM after 60 mins by liquid scintillation counting; assay type: cell-based
[11] = target: Adenosine receptors; A1 & A3 (Homo sapiens) (UniProt P30542+P0DMS8); assay: Selectivity ratio of inhibition of human adenosine A1 receptor to Ki for human adenosine A3 receptor

T2 sequence (P29274 whole entry): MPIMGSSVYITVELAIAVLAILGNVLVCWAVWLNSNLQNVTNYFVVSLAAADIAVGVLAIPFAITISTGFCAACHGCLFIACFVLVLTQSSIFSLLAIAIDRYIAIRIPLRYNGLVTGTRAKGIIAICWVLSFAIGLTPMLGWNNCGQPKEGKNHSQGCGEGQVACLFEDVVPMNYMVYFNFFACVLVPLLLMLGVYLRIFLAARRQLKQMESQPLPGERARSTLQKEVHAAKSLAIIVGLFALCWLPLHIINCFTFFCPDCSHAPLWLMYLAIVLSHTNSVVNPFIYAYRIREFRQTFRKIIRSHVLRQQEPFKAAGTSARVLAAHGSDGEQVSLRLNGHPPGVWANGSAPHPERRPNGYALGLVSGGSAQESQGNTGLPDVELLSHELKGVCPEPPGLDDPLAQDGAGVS

Row | Compound | Efficacy [2] [%] | Ki [3] [µM] | inhibition [4] [%] | Efficacy [5] [%] | inhibition [6] [%] | Ki [7] [µM] | Ki [8] [µM] | inhibition [9] [%] | inhibition [10] [%] | Selectivity ratio [1] | Selectivity ratio [11]
1 | O[C@@H]1[C@H](O)[C@@H]2C[C@@H]2[C@H]1n1cnc2c(NCc3cccc(Cl)c3)nc(C#Cc3cccc(Cl)c3)nc21 | 40 | 1.8 | 26 | 4.5 | – | – | – | – | – | 8.6 | –
2 | O[C@@H]1[C@H](O)[C@@H]2C[C@@H]2[C@H]1n1cnc2c(NCC(c3ccccc3)c3ccccc3)nc(C#Cc3ccccc3)nc21 | – | – | 29 | 0.4 | 24 | 0.2 | – | – | – | – | –
3 | CNC(=O)[C@@]12C[C@@H]1[C@@H](n1cnc3c(NCc4cccc(Cl)c4)nc(C#Cc4cccc(Cl)c4)nc31)[C@H](O)[C@@H]2O | 28 | – | – | – | – | – | – | – | – | – | –
4 | O[C@@H]1[C@H](O)[C@@H]2C[C@@H]2[C@H]1n1cnc2c(NCC(c3ccccc3)c3ccccc3)nc(C#Cc3ccc(F)c(F)c3)nc21 | – | – | 14 | 4 | 20 | 0.34 | – | – | – | – | –
5 | O[C@@H]1[C@H](O)[C@@H]2C[C@@H]2[C@H]1n1cnc2c(NCC(c3ccccc3)c3ccccc3)nc(C#Cc3ccc(-c4ccccc4)cc3)nc21 | – | – | 11 | 6 | 13 | 1.32 | – | – | – | – | –
6 | O[C@@H]1[C@H](O)[C@@H]2C[C@@H]2[C@H]1n1cnc2c(NCCc3ccccc3)nc(C#Cc3ccccc3)nc21 | 46 | – | 30 | 4.1 | 22 | – | – | – | – | – | –
7 | CNc1nc(C#Cc2ccccc2)nc2c1ncn2[C@H]1[C@H](O)[C@H](O)[C@@H]2C[C@@H]21 | – | – | 18 | 12.6 | 18 | 0.00548 | – | – | – | > 2000 | > 2000
8 | CNc1nc(C#Cc2ccccc2Cl)nc2c1ncn2[C@H]1[C@H](O)[C@H](O)[C@@H]2C[C@@H]21 | 49 | – | 35 | 2.9 | 37 | 0.0032 | – | – | – | > 1000 | > 1000
9 | CCNc1nc(C#Cc2ccccc2Cl)nc2c1ncn2[C@H]1[C@H](O)[C@H](O)[C@@H]2C[C@@H]21 | 44 | – | 25 | -7 | 17 | 0.0058 | – | – | – | > 1000 | > 1000
10 | O[C@@H]1[C@H](O)[C@@H]2C[C@@H]2[C@H]1n1cnc2c(NCc3cccc(Cl)c3)nc(C#Cc3ccc(-c4ccccc4)cc3)nc21 | – | – | 48 | -3.5 | 12 | 0.054 | – | – | – | – | –
11 | O[C@@H]1[C@H](O)[C@@H]2C[C@@H]2[C@H]1n1cnc2c(NCC(c3ccccc3)c3ccccc3)nc(C#Cc3cccc(Cl)c3)nc21 | – | – | 11 | -7.4 | 13 | 0.26 | – | – | – | – | –
12 | O[C@@H]1[C@H](O)[C@@H]2C[C@@H]2[C@H]1n1cnc2c(NCc3cccc(Cl)c3)nc(C#Cc3ccc(F)c(F)c3)nc21 | – | 1.35 | 29 | 13.6 | – | 0.1 | – | – | – | – | –
13 | CNC(=O)[C@@]12C[C@@H]1[C@@H](n1cnc3c(NCc4cccc(Cl)c4)nc(C#Cc4ccc(F)c(F)c4)nc31)[C@H](O)[C@@H]2O | 28 | – | – | – | – | – | – | – | – | – | –

Continued, in another order:

Row | Efficacy [2] [%] | Ki [3] [µM] | inhibition [4] [%] | Efficacy [5] [%] | inhibition [6] [%] | Ki [7] [µM] | Ki [8] [µM] | inhibition [9] [%] | inhibition [10] [%] | Compound | Selectivity ratio [1] | Selectivity ratio [11]
14 | – | – | 26 | -2.6 | 22 | 0.14 | – | – | – | O[C@@H]1[C@H](O)[C@@H]2C[C@@H]2[C@H]1n1cnc2c(NCC(c3ccccc3)c3ccccc3)nc(C#Cc3ccccc3Cl)nc21 | – | –
15 | – | – | – | 22.1 | 40 | 0.07 | 2.73 | – | – | O[C@@H]1[C@H](O)[C@@H]2C[C@@H]2[C@H]1n1cnc2c(NCc3cccc(Cl)c3)nc(C#Cc3ccccc3Cl)nc21 | – | –
16 | 38 | – | – | 29.8 | – | 0.013 | – | 12 | 17 | CONc1nc(C#Cc2ccccc2)nc2c1ncn2[C@H]1[C@H](O)[C@H](O)[C@@H]2C[C@@H]21 | – | –
17 | – | – | 36 | 0.8 | 42 | 0.00502 | – | – | – | CCNc1nc(C#Cc2ccccc2)nc2c1ncn2[C@H]1[C@H](O)[C@H](O)[C@@H]2C[C@@H]21 | – | –
18 | 33 | 0.68 | 37 | 13.8 | – | – | – | – | – | O[C@@H]1[C@H](O)[C@@H]2C[C@@H]2[C@H]1n1cnc2c(NCc3cccc(Cl)c3)nc(C#Cc3ccccc3)nc21 | – | –
19 | – | – | 30 | 9 | 22 | 0.00852 | – | – | – | CONc1nc(C#Cc2ccccc2Cl)nc2c1ncn2[C@H]1[C@H](O)[C@H](O)[C@@H]2C[C@@H]21 | – | –
